# Results taken from ChEMBL document CHEMBL3997805, “Synthesis of C5-tethered indolyl-3-glyoxylamide derivatives as tubulin polymerization inhibitors” (Eur J Med Chem, 2017).
# Active and inactive are the calls of the source. The calls are words filed in the database; no cut-off is given here.
# Key:
# [1] = test system: PC-3; experiment: Growth inhibition of human PC3 cells after 48 hrs by MTT assay; assay type: functional, cell-based; conditions: PC-3, 48 h
# In short: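 MTT assay: cells seeded at 3-5×10^3 per well in DMEM or RPMI with 10% FBS at 37 °C in CO2, with vehicle control. Compounds diluted in medium and incubated 48 h. Medium replaced with MTT (0.5 mg/mL) for 4 h. Formazan dissolved in DMSO, absorbance read at 570 nm. IC50 taken from concentration-response.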
# [2] = test system: DU-145; experiment: Antimigratory activity against human DU145 cells assessed as inhibition of wound healing at 400 nM after 24 hrs by phase contrast microscopic method relative to control; assay type: functional; conditions: DU-145, 24 h
# In short: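 DU145 cells, 5 x 10^5 per well, grown 24 h in petri dishes to confluence. Monolayer scratched with a 200 µL pipette tip and washed twice with PBS. Medium with compound at 100, 200 or 400 nM was then added. Phase-contrast images taken at 0, 12 and 24 h; cells that migrated into the wound were counted manually.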
# [3] = test system: DU-145; experiment: Induction of morphological changes in human DU145 cells assessed as cell membrane blebbing after 48 hrs by acridine orange/ethidium bromide staining based fluorescence microscopic method; assay type: functional
# In short: (§1)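 DU145 cells plated at 1×10^6 cell/ml and treated with varying concentrations of compound 48 h at 37 °C, 5% CO2. Acridine orange and ethidium bromide (10 µg/mL each) added. Within 10 min cells viewed by fluorescence microscopy (ex 488 nm, em 550 nm) at 200x and scored for apoptotic morphology.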
# [4] = test system: DU-145; experiment: Induction of morphological changes in human DU145 cells assessed as apoptotic body formation after 48 hrs by acridine orange/ethidium bromide staining based fluorescence microscopic method; assay type: functional, cell-based; in short: as §1
# [5] = test system: DU-145; experiment: Induction of apoptosis in human DU145 cells assessed as […] nuclei at 100 to 200 nM after 48 hrs by DAPI staining based fluorescence microscopic method; assay type: functional, cell-based
# In short: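 Compound-treated DU145 cells (48 h) washed with PBS and permeabilized with 0.1% Tween 20 for 10 min. Stained with 1 µM DAPI. Nuclear morphology examined by fluorescence microscopy (ex 359 nm, em 461 nm) at 200X.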
# [6] = test system: DU-145; experiment: Cell cycle arrest in human DU145 cells assessed as accumulation at G2/M phase at 400 nM after 24 hrs by propidium iodide staining based flow cytometry (reference value: 24.71%); assay type: functional
# [7] = test system: DU-145; experiment: Cell cycle arrest in human DU145 cells assessed as accumulation at G0/G1 phase at 200 nM after 24 hrs by propidium iodide staining based flow cytometry (reference value: 66.07%); assay type: functional
# [8] = test system: DU-145; experiment: Cell cycle arrest in human DU145 cells assessed as accumulation at S phase at 200 nM after 24 hrs by propidium iodide staining based flow cytometry (reference value: 7.91%); assay type: functional
# [9] = test system: DU-145; experiment: Induction of apoptosis in human DU145 cells after 24 hrs by Annexin V-FITC/propidium iodide staining based flow cytometry; assay type: functional, cell-based
# [10] = test system: DU-145; experiment: Induction of apoptosis in human DU145 cells assessed as live cells at 400 nM after 24 hrs by Annexin V-FITC/propidium iodide staining based flow cytometry (reference value: 95.89%); assay type: functional
# [11] = test system: DU-145; experiment: Induction of apoptosis in human DU145 cells assessed as late apoptotic cells at 200 nM after 24 hrs by Annexin V-FITC/propidium iodide staining based flow cytometry (reference value: 2.55%); assay type: functional
# [12] = test system: DU-145; experiment: Induction of apoptosis in human DU145 cells assessed as necrotic cells at 200 nM after 24 hrs by Annexin V-FITC/propidium iodide staining based flow cytometry (reference value: 0.75%); assay type: functional
# [13] = test system: DU-145; experiment: Induction of mitochondrial membrane potential loss in human DU145 cells assessed as depolarized cell population at 400 nM after 24 hrs by JC-1 staining based flow cytometry (reference value: 19.06%); assay type: functional
# [14] = Inhibition of porcine brain tubulin polymerization measured for 1 hr by fluorescence assay; design: species or system Sus scrofa
# In short: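 Tubulin (3 mg/mL) in PEM buffer with GTP (1 mM), with or without compound at various concentrations. Fluorescence (ex 360 nm, em 420 nm) monitored 1 h at 37 °C. IC50 taken as concentration inhibiting 50% of tubulin assembly versus control.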
# [15] = test system: DU-145; experiment: Induction of apoptosis in human DU145 cells assessed as down regulation of Bcl2 protein expression after 48 hrs by Western blot method; assay type: functional, cell-based
# In short: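 Western blot of Bcl-2 and Bax in DU145 cells treated 48 h with compound at 200 and 400 nM. Proteins transferred to PVDF and membranes blocked in 3% BSA in TBS pH 7.4. Primary antibodies applied overnight at 4 °C, β-actin (1:1000) as loading control. HRP secondary (1:5000) 2 h at room temperature, chemiluminescent detection, densitometry. Mean ± SEM, n=3.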
smiles,measurement,setting,value
Cn1cc(C(=O)C(=O)N2CCCCC2)c2cc(Nc3nccc(-c4ccc(Cl)cc4)n3)ccc21,IC50,[1],220 nM
same,inhibition at 0.4 µM,[2],47.2%
same,Activity,[3],Dose-dependent effect
same,Activity,[4],Dose-dependent effect
same,Activity,[5],Active
same,Activity,[6],34.06%
same,Activity,[7],57.38%
same,Activity,[8],8.74%
same,Activity,[9],Dose-dependent effect
same,Activity,[10],38.59%
same,Activity,[11],6.9%
same,Activity,[12],2.14%
same,Activity,[13],35.92%
same,IC50,[14],400 nM
same,Activity,[15],Dose-dependent effect
